Experimental data from different studies.
Observed: cell growth or viability

`COc1cccc2c1C(=O)c1c(O)c3c(c(O)c1C2=O)C[C@@](O)(C(=O)CO)C[C@@H]3O[C@H]1C[C@H](N)[C@H](O)[C@H](C)O1` has a viability of 33.8% (MDA-MB-231; MTT; 25 µM; 48 h).
For `COc1ccc(S(=O)(=O)ON=C2C=C(C)C(=O)C(C)=C2)cc1`, the CC50 was 1.03 µM (MDA-MB-231).
The viability of `COc1ccc(-c2nc3ncccn3c2NC(C)(C)CC(C)(C)C)cc1O` is reported as 67.3% (MDA-MB-231; MTT; 25 µM; 48 h).
For `CC1(C)OC[C@@]2(C)[C@H]3CC[C@@H]4CN(Cc5ccccc5C5CC5)[C@@H](C5=CCOC5=O)C[C@H]4[C@]3(C)CC[C@H]2O1`, the cell death was 16.7% (MRC5; ATP luminescence; 25 µM; 72 h).
`COc1cc(C)cc2oc(-c3ccc(N(C)C)cc3)cc(=O)c12` gave a CC50 of 141 µM (HS27; MTT; 24 h).
`COc1cc2ccc(=O)oc2cc1OC` has an IC50 of over 100 µM (MRC5; MTT; 24 h).
`COc1cc(OC)c2c(=O)cc(-c3ccc(Br)cc3)oc2c1` has a CC50 of over 200 µM (HS27; MTT; 24 h).
The cell death of `CC(=O)OC[C@@]1(C)[C@H]2CC[C@@H]3CN(C(C)C)[C@@H](C4=CCOC4=O)C[C@H]3[C@]2(C)CC[C@H]1OC(C)=O` is reported as -2.1% (MRC5; ATP luminescence; 25 µM; 72 h).
The CC50 of `COc1cc(OC)c2c(=O)cc(-c3ccc(N(C)C)cc3)oc2c1-c1c(OC)cc(OC)c2c(=O)cc(-c3ccc(N(C)C)cc3)oc12` is reported as over 200 µM (HS27; MTT; 24 h).
With `CC1(C)OC[C@@]2(C)[C@H]3CC[C@@H]4CN(Cc5ccc(C(F)(F)F)cc5)[C@@H](C5=CCOC5=O)C[C@H]4[C@]3(C)CC[C@H]2O1` the cell death was 7.1% (MRC5; ATP luminescence; 25 µM; 72 h).
The CC50 of `COc1cc(OC)c2c(=O)cc(-c3ccc(C(F)(F)F)cc3)oc2c1` is reported as over 200 µM (HS27; MTT; 24 h).
`COc1ccc(COc2ccc(NC(=O)NC[C@H]3O[C@H](n4cc(C)c(=O)[nH]c4=O)C[C@@H]3O)cc2)cc1` gave a CC50 of over 50 µM (MRC5).
